According to ChEMBL document CHEMBL4007430, “Synthesis and Cytostatic and Antiviral Profiling of Thieno-Fused 7-Deazapurine Ribonucleosides” (J Med Chem, 2017):

What was measured:
HCT-116 [1] = experiment: Cytotoxicity against p53 deficient human HCT116 cells assessed as cell growth inhibition after 72 hrs by MTS assay; assay type: functional, cell-based; conditions: HCT-116, 72 h
Outline: (§1)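 Cells were exposed to compound for 3 days, then stained with MTS as a quantitative metabolic read-out. IC50 is the concentration that inhibits cell growth by 50%.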

Adenosine kinase [2] = molecular target: T1, Adenosine kinase (Homo sapiens, UniProt P55263); experiment: Drug metabolism in human HCT116 cells assessed as ADK-mediated 4-(Methylsulfanyl)-8-(beta-D-ribofuranosyl)-8H-thieno[2, 3:4,5]-pyrrolo[2,3-d]pyrimidine-5-O-monophosphate Sodium Salt formation per 5 x10^5 cells at 10 umol/L after 3 hrs by UPLC-MS/MS analysis; assay type: ADME, cell-based; conditions: 10 µM
T1 sequence (P55263 whole entry): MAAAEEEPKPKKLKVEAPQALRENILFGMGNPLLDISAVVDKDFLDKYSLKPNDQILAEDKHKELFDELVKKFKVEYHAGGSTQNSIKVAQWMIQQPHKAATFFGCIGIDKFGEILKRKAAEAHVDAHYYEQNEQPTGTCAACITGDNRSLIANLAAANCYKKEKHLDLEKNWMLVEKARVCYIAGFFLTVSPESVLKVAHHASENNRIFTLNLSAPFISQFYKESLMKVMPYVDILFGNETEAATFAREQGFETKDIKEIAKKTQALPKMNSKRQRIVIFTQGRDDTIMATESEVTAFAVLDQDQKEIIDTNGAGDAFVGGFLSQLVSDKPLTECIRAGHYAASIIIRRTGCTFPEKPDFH

Adenosine kinase [3] = molecular target: T1, Adenosine kinase; experiment: Drug metabolism in human BJ cells assessed as ADK-mediated 4-(Methylsulfanyl)-8-(beta-D-ribofuranosyl)-8H-thieno[2, 3:4,5]-pyrrolo[2,3-d]pyrimidine-5-O-monophosphate Sodium Salt formation per 5 x10^5 cells at 1 umol/L after 1 hr by UPLC-MS/MS analysis; assay type: ADME, cell-based; conditions: 1 µM
Adenosine kinase [4] = molecular target: T1, Adenosine kinase; experiment: Drug level in human HCT116 cells assessed as ADK-mediated compound formation treated with 4-(Methylsulfanyl)-8-(beta-D-ribofuranosyl)-8H-thieno[2',3':4,5]-pyrrolo[2,3-d]pyrimidine at 10 umol/L after 3 hrs by UPLC-MS/MS analysis; assay type: ADME, cell-based
MRC5 = experiment: Cytotoxicity against human MRC5 cells assessed as cell growth inhibition after 72 hrs by MTS assay; assay type: cell-based; conditions: MRC5, 72 h; outline: as §1
Adenosine kinase [5] = molecular target: T1, Adenosine kinase; experiment: Drug metabolism in human BJ cells assessed as ADK-mediated 4-(Methylsulfanyl)-8-(beta-D-ribofuranosyl)-8H-thieno[2, 3:4,5]-pyrrolo[2,3-d]pyrimidine-5-O-monophosphate Sodium Salt formation per 5 x10^5 cells at 1 umol/L after 3 hrs by UPLC-MS/MS analysis; assay type: ADME, cell-based; conditions: 1 µM
Adenosine kinase [6] = molecular target: T1, Adenosine kinase; experiment: Drug metabolism in human BJ cells assessed as ADK-mediated 4-(Methylsulfanyl)-8-(beta-D-ribofuranosyl)-8H-thieno[2, 3:4,5]-pyrrolo[2,3-d]pyrimidine-5-O-monophosphate Sodium Salt formation per 5 x10^5 cells at 10 umol/L after 3 hrs by UPLC-MS/MS analysis; assay type: ADME, cell-based; conditions: 10 µM
Adenosine kinase [7] = molecular target: T1, Adenosine kinase; experiment: Drug level in human HCT116 cells assessed as ADK-mediated compound formation treated with 4-(Methylsulfanyl)-8-(beta-D-ribofuranosyl)-8H-thieno[2',3':4,5]-pyrrolo[2,3-d]pyrimidine at 1 umol/L after 3 hrs by UPLC-MS/MS analysis; assay type: ADME, cell-based
[8] = Cytotoxicity against human K562-TAX cells assessed as cell growth inhibition after 72 hrs by MTS assay; assay type: functional, cell-based; outline: as §1
HepG2 = experiment: Cytotoxicity against human HepG2 cells assessed as reduction in cell viability after 72 hrs by XTT assay; assay type: functional, cell-based; conditions: HepG2, 72 h
Outline: (§2)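 Cells were incubated with compound for 3 days. Viability was then measured with the XTT tetrazolium assay.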

U2OS = experiment: Cytotoxicity against human U2OS cells assessed as cell growth inhibition after 72 hrs by MTS assay; assay type: functional, cell-based
HL-60 = experiment: Cytotoxicity against human HL60 cells assessed as reduction in cell viability after 72 hrs by XTT assay; assay type: functional, cell-based; conditions: HL-60, 72 h; outline: as §2
[9] = Cytotoxicity against mrp-1/mdr-1 overexpressing human CEM-DNR-bulk cells assessed as cell growth inhibition after 72 hrs by MTS assay; assay type: functional, cell-based
Outline: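 Cells were exposed to compound for 3 days, then stained with MTS as a quantitative metabolic read-out.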

Adenosine kinase [10] = molecular target: T1, Adenosine kinase; experiment: Drug metabolism in human HCT116 cells assessed as ADK-mediated 4-(Methylsulfanyl)-8-(beta-D-ribofuranosyl)-8H-thieno[2, 3:4,5]-pyrrolo[2,3-d]pyrimidine-5-O-monophosphate Sodium Salt formation per 5 x10^5 cells at 10 umol/L after 1 hr by UPLC-MS/MS analysis; assay type: ADME, cell-based; conditions: 10 µM
Adenosine kinase [11] = molecular target: T1, Adenosine kinase; experiment: Drug level assessed as human ADK-mediated compound formation treated with 4-(Methylsulfanyl)-8-(beta-D-ribofuranosyl)-8H-thieno[2',3':4,5]-pyrrolo[2,3-d]pyrimidine at 50 uM after 30 mins by HPLC analysis; assay type: ADME; conditions: 0.5 h
Adenosine kinase [12] = molecular target: T1, Adenosine kinase; experiment: Drug level in human BJ cells assessed as ADK-mediated compound formation treated with 4-(Methylsulfanyl)-8-(beta-D-ribofuranosyl)-8H-thieno[2',3':4,5]-pyrrolo[2,3-d]pyrimidine at 1 umol/L after 3 hrs by UPLC-MS/MS analysis; assay type: ADME, cell-based
Adenosine kinase [13] = molecular target: T1, Adenosine kinase; experiment: Drug metabolism in human HCT116 cells assessed as ADK-mediated 4-(Methylsulfanyl)-8-(beta-D-ribofuranosyl)-8H-thieno[2, 3:4,5]-pyrrolo[2,3-d]pyrimidine-5-O-monophosphate Sodium Salt formation per 5 x10^5 cells at 1 umol/L after 1 hr by UPLC-MS/MS analysis; assay type: ADME, cell-based; conditions: 1 µM
Adenosine kinase [14] = molecular target: T1, Adenosine kinase; experiment: Drug level in human BJ cells assessed as ADK-mediated compound formation treated with 4-(Methylsulfanyl)-8-(beta-D-ribofuranosyl)-8H-thieno[2',3':4,5]-pyrrolo[2,3-d]pyrimidine at 10 umol/L after 3 hrs by UPLC-MS/MS analysis; assay type: ADME, cell-based
A549 = experiment: Cytotoxicity against human A549 cells assessed as cell growth inhibition after 72 hrs by MTS assay; assay type: functional, cell-based; conditions: A549, 72 h; outline: as §1
K562 = experiment: Cytotoxicity against human K562 cells assessed as cell growth inhibition after 72 hrs by MTS assay; assay type: functional, cell-based; conditions: K562, 72 h; outline: as §1
HCT-116 [15] = experiment: Cytotoxicity against human HCT116 cells assessed as cell growth inhibition after 72 hrs by MTS assay; assay type: functional, cell-based; conditions: HCT-116, 72 h; outline: as §1
HeLa S3 = experiment: Cytotoxicity against human HeLaS3 cells assessed as reduction in cell viability after 72 hrs by XTT assay; assay type: functional, cell-based; conditions: HeLa S3, 72 h; outline: as §2
BJ = experiment: Cytotoxicity against human BJ cells assessed as cell growth inhibition after 72 hrs by MTS assay; assay type: cell-based; outline: as §1
Adenosine kinase [16] = molecular target: T1, Adenosine kinase; experiment: Drug level in human HCT116 cells assessed as ADK-mediated compound formation treated with 4-(Methylsulfanyl)-8-(beta-D-ribofuranosyl)-8H-thieno[2',3':4,5]-pyrrolo[2,3-d]pyrimidine at 10 umol/L after 1 hr by UPLC-MS/MS analysis; assay type: ADME, cell-based
Adenosine kinase [17] = molecular target: T1, Adenosine kinase; experiment: Drug metabolism in human BJ cells assessed as ADK-mediated 4-(Methylsulfanyl)-8-(beta-D-ribofuranosyl)-8H-thieno[2, 3:4,5]-pyrrolo[2,3-d]pyrimidine-5-O-monophosphate Sodium Salt formation per 5 x10^5 cells at 10 umol/L after 1 hr by UPLC-MS/MS analysis; assay type: ADME, cell-based; conditions: 10 µM
CCRF-CEM = experiment: Cytotoxicity against human CCRF-CEM cells assessed as cell growth inhibition after 72 hrs by MTS assay
Adenosine kinase [18] = molecular target: T1, Adenosine kinase; experiment: Drug metabolism in human HCT116 cells assessed as ADK-mediated 4-(Methylsulfanyl)-8-(beta-D-ribofuranosyl)-8H-thieno[2, 3:4,5]-pyrrolo[2,3-d]pyrimidine-5-O-monophosphate Sodium Salt formation per 5 x10^5 cells at 1 umol/L after 3 hrs by UPLC-MS/MS analysis; assay type: ADME, cell-based; conditions: 1 µM
Adenosine kinase [19] = molecular target: T1, Adenosine kinase; experiment: Drug level in human BJ cells assessed as ADK-mediated compound formation treated with 4-(Methylsulfanyl)-8-(beta-D-ribofuranosyl)-8H-thieno[2',3':4,5]-pyrrolo[2,3-d]pyrimidine at 10 umol/L after 1 hr by UPLC-MS/MS analysis; assay type: ADME, cell-based
Adenosine kinase [20] = molecular target: T1, Adenosine kinase; experiment: Drug level in human BJ cells assessed as ADK-mediated compound formation treated with 4-(Methylsulfanyl)-8-(beta-D-ribofuranosyl)-8H-thieno[2',3':4,5]-pyrrolo[2,3-d]pyrimidine at 1 umol/L after 1 hr by UPLC-MS/MS analysis; assay type: ADME, cell-based
Adenosine kinase [21] = molecular target: T1, Adenosine kinase; experiment: Drug level in human HCT116 cells assessed as ADK-mediated compound formation treated with 4-(Methylsulfanyl)-8-(beta-D-ribofuranosyl)-8H-thieno[2',3':4,5]-pyrrolo[2,3-d]pyrimidine at 1 umol/L after 1 hr by UPLC-MS/MS analysis; assay type: ADME, cell-based

CSc1ncnc2c1c1sccc1n2[C@@H]1O[C@H](COP(=O)([O-])O)[C@@H](O)[C@H]1O.[Na+]
IC50 (HCT-116 [1]): 130 nM | Drug metabolism (Adenosine kinase [2]): 15246.3 pmol | Drug metabolism (Adenosine kinase [3]): 19751.3 pmol | Drug metabolism (Adenosine kinase [4]): Metabolite_Detected | IC50 (MRC5): > 50000 nM | Drug metabolism (Adenosine kinase [5]): 27253.4 pmol | Drug metabolism (Adenosine kinase [6]): 65894.4 pmol | Drug metabolism (Adenosine kinase [7]): Metabolite_Detected | IC50 [8]: > 50000 nM | IC50 (HepG2): 540 nM | IC50 (U2OS): 9890 nM | IC50 (HL-60): 340 nM | IC50 [9]: 47600 nM | Drug metabolism (Adenosine kinase [10]): 6108.2 pmol | Drug metabolism (Adenosine kinase [11]): Metabolite_Detected | Drug metabolism (Adenosine kinase [12]): Metabolite_Detected | Drug metabolism (Adenosine kinase [13]): 4124 pmol | Drug metabolism (Adenosine kinase [14]): Metabolite_Detected | IC50 (A549): > 50000 nM | IC50 (K562): 390 nM | IC50 (HCT-116 [15]): 110 nM | IC50 (HeLa S3): 9610 nM | IC50 (BJ): 640 nM | Drug metabolism (Adenosine kinase [16]): Metabolite_Detected | Drug metabolism (Adenosine kinase [17]): 62703.9 pmol | IC50 (CCRF-CEM): 200 nM | Drug metabolism (Adenosine kinase [18]): 5737.8 pmol | Drug metabolism (Adenosine kinase [19]): Metabolite_Detected | Drug metabolism (Adenosine kinase [20]): Metabolite_Detected | Drug metabolism (Adenosine kinase [21]): Metabolite_Detected
